Each structure is given as a SMILES string.

Series [1] is described as follows: Metabolic stability in human liver microsomes assessed as parent compound remaining. Type of series: ADME, Microsome. The method in brief: (§1)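 Test compound at 0.5 μM initial concentration incubated with human, mouse or rat liver microsomes (protein 1 mg/mL). Metabolic stability reported as percent of parent compound remaining after incubation.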
Background: Liver microsomes are vesicles of endoplasmic reticulum, rich in cytochrome P450 enzymes.

Series [2] in a line: Metabolic stability in mouse liver microsomes assessed as parent compound remaining. Type of series: ADME, Microsome. The method in brief: as §1
Series [3] can be described thus: Metabolic stability in rat liver microsomes assessed as parent compound remaining. Type of series: ADME, Microsome. The method in brief:
as §1

Series [4] in a line: Half life in human liver microsomes. Type of series: ADME, Microsome. The method in brief: (§2)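 Liver microsome half-life (min) measured in human, mouse, rat, dog and cyno liver microsomes.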
Series [5] is described as follows: Half life in mouse liver microsomes. Type of series: ADME, Microsome. The method in brief: as §2
A short description of series [6]: Half life in rat liver microsomes. The series is classed as ADME, Microsome. The method in brief: as §2
A short description of series [7]: Half life in dog liver microsomes. Type of series: ADME, Canis lupus familiaris, Microsome. The method in brief: as §2
A short description of series [8]: Half life in cynomolgus monkey liver microsomes. Type of series: ADME, Macaca fascicularis, Microsome. The method in brief: as §2
Series [9] is described as follows: Permeability across apical to basolateral membrane in human Caco-2 cells. Type of series: ADME, cell-based. To be noted: read-out: permeability. The method in brief:
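Caco-2 monolayer permeability, apical-to-basolateral direction (Pc, nm/s). An efflux ratio is also reported.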
(In general: Caco-2 monolayers are a common model of the intestinal barrier.)

For series [10], the target named is T1, Nuclear receptor ROR-gamma (Homo sapiens, UniProt P51449).
T1 sequence (P51449 whole entry): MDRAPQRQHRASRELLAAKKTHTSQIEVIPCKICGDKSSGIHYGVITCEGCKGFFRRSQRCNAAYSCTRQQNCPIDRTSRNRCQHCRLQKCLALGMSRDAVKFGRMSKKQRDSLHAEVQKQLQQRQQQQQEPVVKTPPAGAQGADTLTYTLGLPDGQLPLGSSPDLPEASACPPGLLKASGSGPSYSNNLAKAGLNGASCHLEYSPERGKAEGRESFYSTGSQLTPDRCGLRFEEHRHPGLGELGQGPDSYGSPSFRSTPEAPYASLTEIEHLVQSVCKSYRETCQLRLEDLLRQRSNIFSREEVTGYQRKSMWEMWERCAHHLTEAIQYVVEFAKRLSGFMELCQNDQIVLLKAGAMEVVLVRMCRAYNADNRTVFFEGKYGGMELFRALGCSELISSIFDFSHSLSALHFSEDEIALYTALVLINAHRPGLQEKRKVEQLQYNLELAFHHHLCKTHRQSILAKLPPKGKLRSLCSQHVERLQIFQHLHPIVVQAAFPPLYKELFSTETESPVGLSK
Briefly: Inverse agonist activity at recombinant full-length human Gal4-fused RORgammat expressed in human Jurkat cells incubated for 18 hrs by steady-glo luciferase reporter gene assay. Type of series: cell-based. On the technique in general: In a reporter assay the amount or activity of a reporter protein is the signal.

The target in series [11] is T1, Nuclear receptor ROR-gamma. Briefly: Inverse agonist activity at RORgammat in CD3 and CD28-stimulated human whole blood assessed as suppression of IL17 preincubated for 1 hr followed by CD3 and CD28 stimulation measured after 20 hrs by AlphaLISA method. Type of series: tissue-based.

Regarding `C[C@@H](O)C(=O)N[C@@H]1CC[C@@]2(S(=O)(=O)c3ccc(F)cc3)c3ccc(C(F)(C(F)(F)F)C(F)(F)F)cc3CC[C@@H]12`, the Stabilty amounted to 71% in [1], 70% in series [2] and 14% in [3].

Regarding `O=C(NCCO)N[C@@H]1CC[C@@]2(S(=O)(=O)c3ccc(F)cc3)c3ccc(C(F)(C(F)(F)F)C(F)(F)F)cc3CC[C@@H]12`, the Stabilty was 97% in series [1], 93% in series [2] and 41% in series [3].

With `[2H]C([2H])([2H])N1C(=O)C(F)CC1C(=O)N[C@@H]1CC[C@@]2(S(=O)(=O)c3ccc(F)cc3)c3ccc(C(F)(C(F)(F)F)C(F)(F)F)cc3CC[C@@H]12` (single isomer, unassigned), the Stabilty in [1] worked out at 100%; in series [2], 86%; in [3], 100%. The half-life in [4] was 46 min; in [5], 38 min; in series [6], 56 min; in series [7] it was 120 min; in series [8], 24 min. The Papp A→B in series [9] came out at 9.2 ×10⁻⁶ cm/s.

For the compound `CC(=O)N[C@@H]1CC[C@@]2(S(=O)(=O)c3ccc(F)cc3)c3ccc(C(F)(C(F)(F)F)C(F)(F)F)cc3CC[C@@H]12`, the Stabilty in series [2] is given as 90%; in series [3] it was 100%.

Turning to `O=C(CO)N[C@@H]1CC[C@@]2(S(=O)(=O)c3ccc(F)cc3)c3ccc(C(F)(C(F)(F)F)C(F)(F)F)cc3CC[C@@H]12`, the figures for the Stabilty in [1], in series [2] and in [3] were 82%, 65% and 34%, respectively.

Consider `CC(C)(O)CNC(=O)N[C@@H]1CC[C@@]2(S(=O)(=O)c3ccc(F)cc3)c3ccc(C(F)(C(F)(F)F)C(F)(F)F)cc3CC[C@@H]12`, for which the figures for the Stabilty in [1] and in [3] were 54% and 42%, respectively.

Regarding `CC(C)(C(=O)N[C@@H]1CC[C@@]2(S(=O)(=O)c3ccc(F)cc3)c3ccc(C(F)(C(F)(F)F)C(F)(F)F)cc3CC[C@@H]12)N1CCOCC1`, the values for the Stabilty in series [1], in [2] and in [3] were 0.3%, 0.3% and 0.4%, respectively.

On to `[2H]C([2H])([2H])N1C(=O)C(O)CC1C(=O)N[C@@H]1CC[C@@]2(S(=O)(=O)c3ccc(F)cc3)c3ccc(C(F)(C(F)(F)F)C(F)(F)F)cc3CC[C@@H]12` (single isomer, unassigned), for which the concentration giving a half-maximal response (EC50) in [10] is 12.3 nM; in series [11] it was 134 nM. The Stabilty in series [1] was found to be 99%; in [2] it was 100%; in [3], 100%.

`CC(C)(N)C(=O)N[C@@H]1CC[C@@]2(S(=O)(=O)c3ccc(F)cc3)c3ccc(C(F)(C(F)(F)F)C(F)(F)F)cc3CC[C@@H]12`: the concentration giving a half-maximal response (EC50) in [10] was 30 nM; in [11], 164 nM. Further, the Stabilty is 80% in series [1], 100% in series [2] and 100% in series [3].

Consider `CC(=O)N1CCC(C(=O)N[C@@H]2CC[C@@]3(S(=O)(=O)c4ccc(F)cc4)c4ccc(C(F)(C(F)(F)F)C(F)(F)F)cc4CC[C@@H]23)CC1`, for which the Stabilty in [1] is given as 61%; in series [2] it was 67%; in series [3], 100%.

On to `CC(C)(N)CC(=O)N[C@@H]1CC[C@@]2(S(=O)(=O)c3ccc(F)cc3)c3ccc(C(F)(C(F)(F)F)C(F)(F)F)cc3CC[C@@H]12`, for which the Stabilty in [1] is 98%; in series [2] it was 85%; in series [3], 89%.

For the compound `CC(C)(O)CC(=O)N[C@@H]1CC[C@@]2(S(=O)(=O)c3ccc(F)cc3)c3ccc(C(F)(C(F)(F)F)C(F)(F)F)cc3CC[C@@H]12`, the Stabilty in series [1] was 97%; in series [2], 86%; in series [3], 90%.

On to `CS(=O)(=O)N[C@@H]1CC[C@@]2(S(=O)(=O)c3ccc(F)cc3)c3ccc(C(F)(C(F)(F)F)C(F)(F)F)cc3CC[C@@H]12`, for which the figures for the EC50 in series [10] and in [11] were 7.3 nM and 157 nM, respectively.

In the case of `O=C(N[C@@H]1CC[C@@]2(S(=O)(=O)c3ccc(F)cc3)c3ccc(C(F)(C(F)(F)F)C(F)(F)F)cc3CC[C@@H]12)C1(O)CCNCC1`, the Stabilty in series [1] is reported as 100%; in [2], 88%; in series [3], 83%.

Consider `CC(=O)NCC(=O)N[C@@H]1CC[C@@]2(S(=O)(=O)c3ccc(F)cc3)c3ccc(C(F)(C(F)(F)F)C(F)(F)F)cc3CC[C@@H]12`, for which the values for the Stabilty in series [1], in series [2] and in series [3] were 100%, 93% and 10%, respectively.

Turning to `CC(C)(O)CNC(=O)[C@@H]1CC[C@@]2(S(=O)(=O)c3ccc(F)cc3)c3ccc(C(F)(C(F)(F)F)C(F)(F)F)cc3CC[C@@H]12`, the results for the half-life in [6] and in series [7] were 18 min and 27 min, respectively.

With `O=C(N[C@@H]1CC[C@@]2(S(=O)(=O)c3ccc(F)cc3)c3ccc(C(F)(C(F)(F)F)C(F)(F)F)cc3CC[C@@H]12)C1(O)CCCCC1`, the Stabilty in series [1] was 50%; in [2], 56%; in series [3], 22%.

For `O=C(N[C@@H]1CC[C@@]2(S(=O)(=O)c3ccc(F)cc3)c3ccc(C(F)(C(F)(F)F)C(F)(F)F)cc3CC[C@@H]12)C1(O)CCOCC1`, the Stabilty is 100% in [1], 75% in [2] and 66% in series [3].

For the compound `CNC(=O)N[C@@H]1CC[C@@]2(S(=O)(=O)c3ccc(F)cc3)c3ccc(C(F)(C(F)(F)F)C(F)(F)F)cc3CC[C@@H]12`, the results for the Stabilty in [1], in series [2] and in series [3] were 40%, 32% and 10%, respectively.

Take `CC(C)(C(=O)N[C@@H]1CC[C@@]2(S(=O)(=O)c3ccc(F)cc3)c3ccc(C(F)(C(F)(F)F)C(F)(F)F)cc3CC[C@@H]12)N1CCNCC1`: the EC50 in series [10] came to 63 nM. The Stabilty is given as 74% in [1], 78% in series [2] and 97% in series [3].

Consider `CN(C(=O)C(C)(C)O)[C@@H]1CC[C@@]2(S(=O)(=O)c3ccc(F)cc3)c3ccc(C(F)(C(F)(F)F)C(F)(F)F)cc3CC[C@@H]12`, for which the values for the concentration for a half-maximal effect (EC50) in [10] and in series [11] were 45 nM and 2730 nM, respectively.

By half-life is commonly meant how long it takes for the measured level to halve. Broadly, the EC50 is the concentration giving half of the maximal effect.

Source of the values: ChEMBL document CHEMBL4819034, “Tricyclic-Carbocyclic RORγt Inverse Agonists-Discovery of BMS-986313” (J Med Chem, 2021).
